Experimental data published in ChEMBL document CHEMBL1135620, “Cyclosporins: structure-activity relationships for the inhibition of the human FPR1 formylpeptide receptor” (J Med Chem, 2002).

biological target: T1, fMet-Leu-Phe receptor (Homo sapiens, UniProt P21462); assay: Inhibitory activity against human formylpeptide receptor (FPR) of human leukemia HL-60 cells; format: cell-based; conditions: not given
T1 sequence (P21462 whole entry): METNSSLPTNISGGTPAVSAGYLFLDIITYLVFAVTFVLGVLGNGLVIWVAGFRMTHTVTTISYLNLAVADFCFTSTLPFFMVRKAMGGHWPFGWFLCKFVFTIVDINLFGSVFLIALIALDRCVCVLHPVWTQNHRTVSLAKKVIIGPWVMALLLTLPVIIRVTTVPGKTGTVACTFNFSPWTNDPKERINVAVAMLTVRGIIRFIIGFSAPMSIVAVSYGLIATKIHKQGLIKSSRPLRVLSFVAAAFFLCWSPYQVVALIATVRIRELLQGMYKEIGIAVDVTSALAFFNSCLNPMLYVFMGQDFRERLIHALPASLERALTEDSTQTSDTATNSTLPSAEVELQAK
Summary of the method: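 HL-60 cells differentiated 48 h with 0.2 mM dibutyryl cAMP, washed, then treated with 5 μM cytochalasin B (5–10 min, 37 °C). Stimulated 10 min with 30 nM f-MLF. N-acetyl-β-D-glucosaminidase release read at 410 nm on p-nitrophenyl substrate after spontaneous-release subtraction. Duplicate wells; IC20/IC50 as mean ± SD of independent experiments.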

| IC50 [µM] | Structure (SMILES) |
| --- | --- |
| > 5 | C/C=C/C[C@@H](C)[C@@H](O)[C@H]1C(=O)N[C@@H](CC)C(=O)NCC(=O)N(C)[C@@H](CC(C)C)C(=O)N[C@@H](C(C)C)C(=O)N(C)[C@@H](CC(C)C)C(=O)N[C@@H](C)C(=O)N[C@H](CO)C(=O)N(C)[C@@H](CC(C)C)C(=O)N(C)[C@@H](CC(C)C)C(=O)N(C)[C@@H](C(C)C)C(=O)N1C |
| 3 | C/C=C/C[C@@H](C)[C@@H](O)[C@H]1C(=O)N[C@@H](CC)C(=O)N(C)CC(=O)N(C)[C@@H](CC(C)C)C(=O)N[C@@H](C(C)C)C(=O)N(C)[C@@H](CC(C)C)C(=O)N[C@@H](C)C(=O)N[C@H](C)C(=O)N[C@@H](CC(C)C)C(=O)N(C)[C@@H](CC(C)C)C(=O)N(C)[C@@H](C(C)C)C(=O)N1C |
| > 10 | C/C=C/C[C@@H](C)[C@@H](O)[C@H]1C(=O)N[C@@H](CCC)C(=O)N(C)CC(=O)N(C)[C@@H](CC(C)C)C(=O)N[C@@H](C(C)C)C(=O)N(C)[C@@H](CC(C)C)C(=O)N[C@@H](C)C(=O)N[C@H](C)C(=O)N[C@@H](CC(C)C)C(=O)N(C)[C@@H](CC(C)C)C(=O)N(C)[C@@H](C(C)C)C(=O)N1C |
| > 10 | CC/C=C/C[C@@H](C)[C@@H](O)[C@H]1C(=O)N[C@@H]([C@@H](C)O)C(=O)N(C)CC(=O)N(C)[C@@H](CC(C)C)C(=O)N[C@@H](C(C)C)C(=O)N(C)[C@@H](CC(C)C)C(=O)N[C@@H](C)C(=O)N[C@H](C)C(=O)N(C)[C@@H](CC(C)C)C(=O)N(C)[C@@H](CC(C)C)C(=O)N(C)[C@@H](C(C)C)C(=O)N1C |
| 6.3 | CC/C=C/C[C@@H](C)[C@@H](O)[C@H]1C(=O)N[C@@H](CC)C(=O)N(C)CC(=O)N(C)[C@@H](CC(C)C)C(=O)N[C@@H](C(C)C)C(=O)N(C)[C@@H](CC(C)C)C(=O)N[C@@H](C)C(=O)N[C@H](CCCCN)C(=O)N(C)[C@@H](CC(C)C)C(=O)N(C)[C@@H](CC(C)C)C(=O)N(C)[C@@H](C(C)C)C(=O)N1C |
| > 3 | C/C=C/C[C@@H](C)[C@@H](O)[C@H]1C(=O)N[C@@H]([C@@H](C)O)C(=O)N(C)CC(=O)N(C)[C@@H](CC(C)C)C(=O)N[C@@H](C(C)C)C(=O)N(C)[C@@H](CC(C)C)C(=O)N[C@@H](C)C(=O)N[C@H](C)C(=O)N(C)[C@@H](CC(C)C)C(=O)N[C@@H](CC(C)C)C(=O)N(C)[C@@H](C(C)C)C(=O)N1C |
| > 10 | C/C=C/C[C@@H](C)C[C@H]1C(=O)N[C@@H](CC)C(=O)N(C)CC(=O)N(C)[C@@H](CC(C)C)C(=O)N[C@@H](C(C)C)C(=O)N(C)[C@@H](CC(C)C)C(=O)N[C@@H](C)C(=O)N[C@H](C)C(=O)N(C)[C@@H](CC(C)C)C(=O)N(C)[C@@H](CC(C)C)C(=O)N(C)[C@@H](C(C)C)C(=O)N1C |
| > 10 | C/C=C/C[C@@H](C)[C@@H](O)[C@H]1C(=O)N[C@@H](CCC)C(=O)N(C)CC(=O)N(C)[C@@H](CC(C)C)C(=O)N[C@@H](C(C)C)C(=O)N[C@@H](CC(C)C)C(=O)N[C@@H](C)C(=O)N[C@H](C)C(=O)N(C)[C@@H](CC(C)C)C(=O)N(C)[C@@H](CC(C)C)C(=O)N(C)[C@@H](C(C)C)C(=O)N1C |
| 2.52 | C/C=C/C[C@@H](C)[C@@H](O)[C@H]1C(=O)N[C@@H](CC)C(=O)N(C)CC(=O)N(C)[C@@H](CC(C)C)C(=O)N[C@@H](C(C)C)C(=O)N(C)[C@@H](CC(C)C)C(=O)N[C@@H](C)C(=O)N[C@H](C)C(=O)N(C)[C@@H](CC(C)C)C(=O)N(C)[C@@H](CC(C)C)C(=O)N(C)[C@@H](C)C(=O)N1C |
| 9.2 | C/C=C/C[C@@H](C)[C@@H](O)[C@H]1C(=O)N[C@@H](CC)C(=O)N(C)CC(=O)N(C)[C@@H](CC(C)C)C(=O)N[C@@H](C(C)C)C(=O)N(C)[C@@H](CC(C)C)C(=O)N[C@@H](C)C(=O)N[C@H](C)C(=O)N(C)[C@@H](CC(C)C)C(=O)N[C@@H](CC(C)C)C(=O)N(C)[C@@H](C(C)C)C(=O)N1C |
| > 10 | CC/C=C/C[C@@H](C)[C@@H](O)[C@H]1C(=O)N[C@@H](C(C)C)C(=O)N(C)CC(=O)N(C)[C@@H](CC(C)C)C(=O)N[C@@H](C(C)C)C(=O)N(C)[C@@H](CC(C)C)C(=O)N[C@@H](C)C(=O)N[C@H](C)C(=O)N(C)[C@@H](CC(C)C)C(=O)N(C)[C@@H](CC(C)C)C(=O)N(C)[C@@H](C(C)C)C(=O)N1C |
| > 10 | CCC[C@@H]1NC(=O)[C@H](CC(C)C)N(C)C(=O)[C@H](C(C)C)N(C)C(=O)[C@H](CC(C)C)N(C)C(=O)[C@H](CC(C)C)N(C)C(=O)[C@@H](C)NC(=O)[C@H](C)NC(=O)[C@H](CC(C)C)N(C)C(=O)[C@H](C(C)C)NC(=O)[C@H](CC(C)C)N(C)C(=O)CN(C)C1=O |
| > 3 | C/C=C/C[C@@H](C)[C@@H](O)[C@H]1C(=O)N[C@@H](C(C)C)C(=O)N(C)CC(=O)N(C)[C@@H](CC(C)C)C(=O)N[C@@H](C(C)C)C(=O)N(C)[C@@H](CC(C)C)C(=O)N[C@@H](C)C(=O)N[C@H](C)C(=O)N(C)[C@@H](CC(C)C)C(=O)N[C@@H](CC(C)C)C(=O)N(C)[C@@H](C(C)C)C(=O)N1C |
| > 10 | CC/C=C/C[C@@H](C)[C@@H](O)[C@H]1C(=O)N[C@@H](CCC)C(=O)N(C)CC(=O)N(C)[C@@H](CC(C)C)C(=O)N[C@@H](C(C)C)C(=O)N(C)[C@@H](CC(C)C)C(=O)N[C@@H](C)C(=O)N[C@H](C)C(=O)N(C)[C@@H](CC(C)C)C(=O)N(C)[C@@H](CC(C)C)C(=O)N(C)[C@@H](C(C)C)C(=O)N1C |
| 3.25 | C/C=C/C[C@@H](C)[C@@H](O)[C@H]1C(=O)N[C@@H]([C@@H](C)O)C(=O)N(C)CC(=O)N(C)[C@@H](CC(C)C)C(=O)N[C@@H](CC(C)C)C(=O)N(C)[C@@H](CC(C)C)C(=O)N[C@@H](C)C(=O)N[C@H](C)C(=O)N(C)[C@@H](CC(C)C)C(=O)N[C@@H](C)C(=O)N(C)[C@@H](C(C)C)C(=O)N1C |
| 1.8 | C/C=C/C[C@@H](C)[C@@H](O)[C@H]1C(=O)N[C@@H](CC)C(=O)N(C)CC(=O)N(C)[C@@H](CC(C)C)C(=O)N[C@@H](C(C)C)C(=O)N[C@@H](CC(C)C)C(=O)N[C@@H](C)C(=O)N[C@H](C)C(=O)N(C)[C@@H](CC(C)C)C(=O)N[C@@H](CC(C)C)C(=O)N(C)[C@@H](C(C)C)C(=O)N1C |
| 2.3 | C/C=C/C[C@@H](C)[C@@H](O)[C@H]1C(=O)N[C@@H]([C@@H](C)O)C(=O)N(C)CC(=O)N(C)[C@@H](CC(C)C)C(=O)N[C@@H]([C@@H](C)CC)C(=O)N(C)[C@@H](CC(C)C)C(=O)N[C@@H](C)C(=O)N[C@H](C)C(=O)N(C)[C@@H](CC(C)C)C(=O)N(C)[C@@H](CC(C)C)C(=O)N(C)[C@@H](C(C)C)C(=O)N1C |

| Structure (SMILES) | IC50 [µM] |
| --- | --- |
| C/C=C/C[C@@H](C)[C@@H](O)[C@H]1C(=O)N[C@@H]([C@@H](C)O)C(=O)N(C)CC(=O)N(C)[C@@H](CC(C)C)C(=O)N[C@@H]([C@@H](C)CC)C(=O)N(C)[C@@H](CC(C)C)C(=O)N[C@@H](C)C(=O)N[C@](O)(C(C)C)C(=O)N(C)[C@@H](CC(C)C)C(=O)N[C@@H](CC(C)C)C(=O)N(C)[C@@H](C(C)C)C(=O)N1C | 0.75 |
| C/C=C/C[C@@H](C)[C@@H](O)[C@H]1C(=O)N[C@@H]([C@@H](C)O)C(=O)N(C)CC(=O)N(C)[C@@H](CC(C)C)C(=O)N[C@@H](CC(C)C)C(=O)N(C)[C@@H](CC(C)C)C(=O)N[C@@H](C)C(=O)N[C@](O)(C(C)C)C(=O)N(C)[C@@H](CC(C)C)C(=O)N[C@@H](CC(C)C)C(=O)N(C)[C@@H](C(C)C)C(=O)N1C | 0.57 |

same assay, conditions: hl-60

| IC50 [µM] | Structure (SMILES) |
| --- | --- |
| > 10 | CC/C=C/C[C@@H](C)[C@@H](O)[C@H]1C(=O)N[C@@H](CC)C(=O)N(C)CC(=O)N(C)[C@@H](Cc2ccccc2)C(=O)N[C@@H](C(C)C)C(=O)N(C)[C@@H](CC(C)C)C(=O)N[C@@H](C)C(=O)N[C@H](C)C(=O)N(C)[C@@H](CC(C)C)C(=O)N(C)[C@@H](CC(C)C)C(=O)N(C)[C@@H](C(C)C)C(=O)N1C |
